In brackets after ≈: the same amount, converted by molar mass.
What follows are molecules tested on Klebsiella pneumoniae (assay: Antibacterial activity against gram-negative Klebsiella pneumoniae KP457 harboring blacTX-M-15 extended spectrum beta-lactamase gene by CLSI method).
Format: functional
Summary of the method: (§1)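 CLSI broth microdilution MIC in fresh cation-adjusted Mueller Hinton broth, supplemented with defibrinated horse blood where appropriate. Compounds serially diluted in sterile deionized water. Runs accepted when comparator antibiotics against ATCC quality-control strains fell within recommended ranges.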

Row | SMILES | MIC [µg/mL]
1 | CN(C)[C@@H]1C(O)=C(C(N)=O)C(=O)[C@@]2(O)C(O)=C3C(=O)c4c(O)cc([C@@H]5CCCN5CC5CC5)c(C(F)(F)F)c4C[C@H]3C[C@@H]12 | 16 (≈ 26.4 µM)
2 | CC1CCNC1c1cc(O)c2c(c1C(F)(F)F)C[C@H]1C[C@H]3[C@H](N(C)C)C(O)=C(C(N)=O)C(=O)[C@@]3(O)C(O)=C1C2=O (stereo not given in full) | 1 (≈ 1.77 µM)

Each molecule was assayed on Enterobacter cloacae (assay: Antibacterial activity against gram-negative Enterobacter cloacae EC1603 harboring tet(A) by CLSI method).
Format: functional
Summary of the method: as §1

Row | SMILES | MIC [µg/mL]
3 | CN(C)[C@@H]1C(O)=C(C(N)=O)C(=O)[C@@]2(O)C(O)=C3C(=O)c4c(O)cc([C@@H]5CCCN5CC5CC5)c(C(F)(F)F)c4C[C@H]3C[C@@H]12 | 32 (≈ 52.8 µM)
4 | CC1CCNC1c1cc(O)c2c(c1C(F)(F)F)C[C@H]1C[C@H]3[C@H](N(C)C)C(O)=C(C(N)=O)C(=O)[C@@]3(O)C(O)=C1C2=O (stereo not given in full) | 2 (≈ 3.54 µM)

The molecules below were run on Staphylococcus aureus (assay: Antibacterial activity against gram-positive Staphylococcus aureus SA158 harboring tet(K) by CLSI method).
Format: functional
Summary of the method: as §1

Row | SMILES | MIC [µg/mL]
5 | CN(C)[C@@H]1C(O)=C(C(N)=O)C(=O)[C@@]2(O)C(O)=C3C(=O)c4c(O)cc([C@@H]5CCCN5CC5CC5)c(C(F)(F)F)c4C[C@H]3C[C@@H]12 | 0.125 (≈ 0.206 µM)
6 | CC1CCNC1c1cc(O)c2c(c1C(F)(F)F)C[C@H]1C[C@H]3[C@H](N(C)C)C(O)=C(C(N)=O)C(=O)[C@@]3(O)C(O)=C1C2=O (stereo not given in full) | ≤ 0.0156

The molecules below were run on Burkholderia cenocepacia (assay: Antibacterial activity against gram-negative Burkholderia cenocepacia BC240 by CLSI method).
Format: functional
Summary of the method: (§2)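 Defibrinated horse blood added where appropriate. Compounds serially diluted in sterile deionized water. Strains from ATCC unless otherwise noted. Runs accepted when comparator antibiotics fell within QC ranges for ATCC quality control strains.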

Row | SMILES | MIC [µg/mL]
7 | CN(C)[C@@H]1C(O)=C(C(N)=O)C(=O)[C@@]2(O)C(O)=C3C(=O)c4c(O)cc([C@@H]5CCCN5CC5CC5)c(C(F)(F)F)c4C[C@H]3C[C@@H]12 | 16 (≈ 26.4 µM)
8 | CC1CCNC1c1cc(O)c2c(c1C(F)(F)F)C[C@H]1C[C@H]3[C@H](N(C)C)C(O)=C(C(N)=O)C(=O)[C@@]3(O)C(O)=C1C2=O (stereo not given in full) | 4 (≈ 7.07 µM)

The molecules below were run on Enterococcus faecalis (assay: Antibacterial activity against gram-positive Enterococcus faecalis EFs327 harboring tet(M) by CLSI method).
Format: functional
Summary of the method: as §1

Row | SMILES | MIC [µg/mL]
9 | CN(C)[C@@H]1C(O)=C(C(N)=O)C(=O)[C@@]2(O)C(O)=C3C(=O)c4c(O)cc([C@@H]5CCCN5CC5CC5)c(C(F)(F)F)c4C[C@H]3C[C@@H]12 | 1 (≈ 1.65 µM)
10 | CC1CCNC1c1cc(O)c2c(c1C(F)(F)F)C[C@H]1C[C@H]3[C@H](N(C)C)C(O)=C(C(N)=O)C(=O)[C@@]3(O)C(O)=C1C2=O (stereo not given in full) | 1 (≈ 1.77 µM)

These molecules were tested on Streptococcus pneumoniae (assay: Antibacterial activity against gram-positive Streptococcus pneumoniae SP160 harboring tet(M) by CLSI method).
Format: functional
Summary of the method: as §1

Row | SMILES | MIC [µg/mL]
11 | CN(C)[C@@H]1C(O)=C(C(N)=O)C(=O)[C@@]2(O)C(O)=C3C(=O)c4c(O)cc([C@@H]5CCCN5CC5CC5)c(C(F)(F)F)c4C[C@H]3C[C@@H]12 | 0.0312 (≈ 0.0515 µM)
12 | CC1CCNC1c1cc(O)c2c(c1C(F)(F)F)C[C@H]1C[C@H]3[C@H](N(C)C)C(O)=C(C(N)=O)C(=O)[C@@]3(O)C(O)=C1C2=O (stereo not given in full) | ≤ 0.0156

What follows are molecules tested on Escherichia coli (assay: Antibacterial activity against gram-negative Escherichia coli EC107 by CLSI method).
Format: functional
Summary of the method: as §2, with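 “Broth microdilution MIC per CLSI in cation-adjusted Mueller Hinton broth, prepared fresh and held at 4 °C. Defibrinated” for “Defibrinated”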

Row | SMILES | MIC [µg/mL]
13 | CN(C)[C@@H]1C(O)=C(C(N)=O)C(=O)[C@@]2(O)C(O)=C3C(=O)c4c(O)cc([C@@H]5CCCN5CC5CC5)c(C(F)(F)F)c4C[C@H]3C[C@@H]12 | 1 (≈ 1.65 µM)
14 | CC1CCNC1c1cc(O)c2c(c1C(F)(F)F)C[C@H]1C[C@H]3[C@H](N(C)C)C(O)=C(C(N)=O)C(=O)[C@@]3(O)C(O)=C1C2=O (stereo not given in full) | ≤ 0.0156

The molecules below were run on Staphylococcus aureus (assay: Antibacterial activity against gram-positive Staphylococcus aureus SA101 by CLSI method).
Format: functional
Summary of the method: as §2, with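 “Broth microdilution MIC per CLSI in cation-adjusted Mueller Hinton broth, prepared fresh and held at 4 °C. Defibrinated” for “Defibrinated”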

Row | SMILES | MIC [µg/mL]
15 | CN(C)[C@@H]1C(O)=C(C(N)=O)C(=O)[C@@]2(O)C(O)=C3C(=O)c4c(O)cc([C@@H]5CCCN5CC5CC5)c(C(F)(F)F)c4C[C@H]3C[C@@H]12 | 0.5 (≈ 0.826 µM)
16 | CC1CCNC1c1cc(O)c2c(c1C(F)(F)F)C[C@H]1C[C@H]3[C@H](N(C)C)C(O)=C(C(N)=O)C(=O)[C@@]3(O)C(O)=C1C2=O (stereo not given in full) | 0.125 (≈ 0.221 µM)

The molecules below were run on Staphylococcus aureus (assay: Antibacterial activity against gram-positive Staphylococcus aureus SA161 harboring tet(M) by CLSI method).
Format: functional
Summary of the method: as §1

Row | SMILES | MIC [µg/mL]
17 | CN(C)[C@@H]1C(O)=C(C(N)=O)C(=O)[C@@]2(O)C(O)=C3C(=O)c4c(O)cc([C@@H]5CCCN5CC5CC5)c(C(F)(F)F)c4C[C@H]3C[C@@H]12 | 1 (≈ 1.65 µM)
18 | CC1CCNC1c1cc(O)c2c(c1C(F)(F)F)C[C@H]1C[C@H]3[C@H](N(C)C)C(O)=C(C(N)=O)C(=O)[C@@]3(O)C(O)=C1C2=O (stereo not given in full) | 8 (≈ 14.1 µM)

The molecules below were run on Stenotrophomonas maltophilia (assay: Antibacterial activity against gram-negative Stenotrophomonas maltophilia SM256 by CLSI method).
Format: functional
Summary of the method: as §2, with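 “Broth microdilution MIC per CLSI in cation-adjusted Mueller Hinton broth, prepared fresh and held at 4 °C. Defibrinated” for “Defibrinated”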

Row | SMILES | MIC [µg/mL]
19 | CN(C)[C@@H]1C(O)=C(C(N)=O)C(=O)[C@@]2(O)C(O)=C3C(=O)c4c(O)cc([C@@H]5CCCN5CC5CC5)c(C(F)(F)F)c4C[C@H]3C[C@@H]12 | 4 (≈ 6.6 µM)
20 | CC1CCNC1c1cc(O)c2c(c1C(F)(F)F)C[C@H]1C[C@H]3[C@H](N(C)C)C(O)=C(C(N)=O)C(=O)[C@@]3(O)C(O)=C1C2=O (stereo not given in full) | 0.5 (≈ 0.884 µM)

The molecules below were run on Enterococcus faecium (assay: Antibacterial activity against gram-positive Enterococcus faecium EFm404 harboring tet(M) by CLSI method).
Format: functional
Summary of the method: as §1

Row | SMILES | MIC [µg/mL]
21 | CN(C)[C@@H]1C(O)=C(C(N)=O)C(=O)[C@@]2(O)C(O)=C3C(=O)c4c(O)cc([C@@H]5CCCN5CC5CC5)c(C(F)(F)F)c4C[C@H]3C[C@@H]12 | 1 (≈ 1.65 µM)
22 | CC1CCNC1c1cc(O)c2c(c1C(F)(F)F)C[C@H]1C[C@H]3[C@H](N(C)C)C(O)=C(C(N)=O)C(=O)[C@@]3(O)C(O)=C1C2=O (stereo not given in full) | 0.5 (≈ 0.884 µM)

What follows are molecules tested on Escherichia coli (assay: Antibacterial activity against gram-negative Escherichia coli EC155 harboring tet(A) by CLSI method).
Format: functional
Summary of the method: as §1

Row | SMILES | MIC [µg/mL]
23 | CN(C)[C@@H]1C(O)=C(C(N)=O)C(=O)[C@@]2(O)C(O)=C3C(=O)c4c(O)cc([C@@H]5CCCN5CC5CC5)c(C(F)(F)F)c4C[C@H]3C[C@@H]12 | 2 (≈ 3.3 µM)
24 | CC1CCNC1c1cc(O)c2c(c1C(F)(F)F)C[C@H]1C[C@H]3[C@H](N(C)C)C(O)=C(C(N)=O)C(=O)[C@@]3(O)C(O)=C1C2=O (stereo not given in full) | 2 (≈ 3.54 µM)

These molecules were tested on Acinetobacter baumannii (assay: Antibacterial activity against gram-negative Acinetobacter baumannii AB250 by CLSI method).
Format: functional
Summary of the method: as §2, with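 “Broth microdilution MIC per CLSI in cation-adjusted Mueller Hinton broth, prepared fresh and held at 4 °C. Defibrinated” for “Defibrinated”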

Row | SMILES | MIC [µg/mL]
25 | CN(C)[C@@H]1C(O)=C(C(N)=O)C(=O)[C@@]2(O)C(O)=C3C(=O)c4c(O)cc([C@@H]5CCCN5CC5CC5)c(C(F)(F)F)c4C[C@H]3C[C@@H]12 | 4 (≈ 6.6 µM)
26 | CC1CCNC1c1cc(O)c2c(c1C(F)(F)F)C[C@H]1C[C@H]3[C@H](N(C)C)C(O)=C(C(N)=O)C(=O)[C@@]3(O)C(O)=C1C2=O (stereo not given in full) | 1 (≈ 1.77 µM)

What follows are molecules tested on Pseudomonas aeruginosa (assay: Antibacterial activity against gram-negative Pseudomonas aeruginosa PA555 by CLSI method).
Format: functional
Summary of the method: as §2, with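 “Broth microdilution MIC per CLSI in cation-adjusted Mueller Hinton broth, prepared fresh and held at 4 °C. Defibrinated” for “Defibrinated”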

Row | SMILES | MIC [µg/mL]
27 | CN(C)[C@@H]1C(O)=C(C(N)=O)C(=O)[C@@]2(O)C(O)=C3C(=O)c4c(O)cc([C@@H]5CCCN5CC5CC5)c(C(F)(F)F)c4C[C@H]3C[C@@H]12 | > 32
28 | CC1CCNC1c1cc(O)c2c(c1C(F)(F)F)C[C@H]1C[C@H]3[C@H](N(C)C)C(O)=C(C(N)=O)C(=O)[C@@]3(O)C(O)=C1C2=O (stereo not given in full) | 8 (≈ 14.1 µM)

These molecules were tested on Proteus mirabilis (assay: Antibacterial activity against gram-negative Proteus mirabilis PM385 by CLSI method).
Format: functional
Summary of the method: as §2, with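 “Broth microdilution MIC per CLSI in cation-adjusted Mueller Hinton broth, prepared fresh and held at 4 °C. Defibrinated” for “Defibrinated”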

Row | SMILES | MIC [µg/mL]
29 | CN(C)[C@@H]1C(O)=C(C(N)=O)C(=O)[C@@]2(O)C(O)=C3C(=O)c4c(O)cc([C@@H]5CCCN5CC5CC5)c(C(F)(F)F)c4C[C@H]3C[C@@H]12 | 8 (≈ 13.2 µM)
30 | CC1CCNC1c1cc(O)c2c(c1C(F)(F)F)C[C@H]1C[C@H]3[C@H](N(C)C)C(O)=C(C(N)=O)C(=O)[C@@]3(O)C(O)=C1C2=O (stereo not given in full) | 2 (≈ 3.54 µM)
